Measured values reported in ChEMBL document CHEMBL4825663 (J Med Chem, 2021).

Key:
[1] = Toxicity in Beagle dog assessed as increase in total leukocyte and eosinophil counts at >= 100 mg/kg, po and measured after 13 weeks; format: organism-based, Canis lupus familiaris; conditions: in vivo, 2184 h
[2] = target: T1, Organic anion transporter 3 (Homo sapiens, UniProt Q8TCC7); assay: Inhibition of human OAT3 assessed as reduction in intracellular probe substrate accumulation upto 100 uM by microplate scintillation counter analysis relative to control; format: cell-based
T1 sequence (Q8TCC7 whole entry): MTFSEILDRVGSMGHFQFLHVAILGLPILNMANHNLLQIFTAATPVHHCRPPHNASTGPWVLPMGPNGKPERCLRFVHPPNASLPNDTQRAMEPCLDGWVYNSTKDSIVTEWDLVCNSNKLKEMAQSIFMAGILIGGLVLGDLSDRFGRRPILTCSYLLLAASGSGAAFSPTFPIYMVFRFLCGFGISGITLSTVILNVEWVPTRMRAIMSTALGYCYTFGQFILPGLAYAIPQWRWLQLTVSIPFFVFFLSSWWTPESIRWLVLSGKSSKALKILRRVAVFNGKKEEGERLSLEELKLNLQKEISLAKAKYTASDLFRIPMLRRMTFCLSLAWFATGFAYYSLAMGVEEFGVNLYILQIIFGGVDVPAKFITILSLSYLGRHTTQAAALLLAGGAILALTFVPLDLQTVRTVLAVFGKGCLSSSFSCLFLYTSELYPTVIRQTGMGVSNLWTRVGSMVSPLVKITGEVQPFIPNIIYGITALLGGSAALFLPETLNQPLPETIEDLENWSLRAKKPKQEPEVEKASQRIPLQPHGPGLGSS
Procedure, shortened: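 Cellular uptake-inhibition assays used Chinese hamster ovary, HEK293 or MDCKII cells stably expressing the respective human SLC transporter, run alongside the corresponding control cells. Inhibitor was tested at concentrations up to 100 μM.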

[3] = Half life in Sprague-Dawley rat at 3 mg/kg, iv measured upto 48 hrs by LC-MS/MS analysis; format: ADME, organism-based; conditions: in vivo
Procedure, shortened: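 Plasma pharmacokinetics in male Sprague-Dawley rats and male Beagle dogs (n = 3 per species), each given a single dose by IV at 3 mg/kg and by PO at 10 mg/kg. Cmax, Tmax, T1/2 and AUClast were derived for each route. F (%) was calculated from the PO and IV AUClast.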

[4] = tested on: MDA-MB-231; assay: Antitumor activity against human MDA-MB-231 cells xenografted in athymic nude mouse assessed as reduction in median number of days for tumor to reach two tumor mass doubling at 30 mg/kg, po administered every other day for 4 doses in presence of 12 mg/kg encequidar and monitored for 70 to 82 days (reference value: 13.1 day); format: functional; conditions: time 70-82 day
[5] = AUClast in Sprague-Dawley rat at 20 mg/kg, po measured upto 24 hrs in presence of 10 mg/kg encequidar by LC-MS/MS analysis; format: ADME, organism-based; design: route oral, dose 20 mg/kg, time <=24; conditions: in vivo

| inhibition (INH) [2] [%] | half-life [3] [h] | Structure (SMILES) | Activity [1] | Time [4] [days] | AUC(0-t) at 24 h [5] [ng·h/mL] |
| --- | --- | --- | --- | --- | --- |
| < 50 | 14.8 | COc1cc2c(cc1OC)CN(CCc1ccc(-n3nnc(-c4cc(OC)c(OC)cc4NC(=O)c4cc(=O)c5ccccc5o4)n3)cc1)CC2 | Toxic |  |  |
|  |  | CC(=O)O[C@H]1C(=O)[C@@]2(C)[C@H]([C@H](OC(=O)c3ccccc3)[C@]3(O)C[C@H](OC(=O)[C@H](O)[C@@H](NC(=O)c4ccccc4)c4ccccc4)C(C)=C1C3(C)C)[C@]1(OC(C)=O)CO[C@@H]1C[C@@H]2O [PACLITAXEL] |  | >69 | 3760 |
